ChEMBL document CHEMBL1926651, “Design, synthesis, antiviral and cytostatic evaluation of novel isoxazolidine nucleotide analogues with a 1,2,3-triazole linker” (Eur J Med Chem, 2012)
Activity calls are given as the source filed them. No cut-off for these calls is given here.

What was measured:
Human alphaherpesvirus 1 [1] = assay: Antiviral activity against Herpes simplex virus 1 KOS infected in human HEL cells assessed as inhibition of viral plaque formation at 250 uM; format: functional, organism-based
Method in brief: (§1)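 Confluent host cell monolayers were inoculated with 100 CCID50 of virus in the presence of test compound at serial dilutions (250, 50, 10, … μM). Viral cytopathicity was scored once it reached completion in untreated virus-infected controls.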

Human alphaherpesvirus 2 = assay: Antiviral activity against Herpes simplex virus 2 G infected in human HEL cells assessed as inhibition of viral plaque formation at 250 uM; format: functional, organism-based; conditions: strain G
Human alphaherpesvirus 1 [2] = assay: Antiviral activity against thymidine kinase-deficient acv-resistant Herpes simplex virus 1 KOS infected in human HEL cells assessed as inhibition of viral plaque formation at 250 uM; format: functional, organism-based
Vaccinia virus = assay: Antiviral activity against Vaccinia virus infected in human HEL cells assessed as inhibition of viral plaque formation at 250 uM; format: functional, organism-based; conditions: Orthopoxvirus vaccinia; method in brief: as §1
[3] = tested on: Vesicular stomatitis virus; assay: Antiviral activity against Vesicular stomatitis virus infected in human HEL cells assessed as inhibition of viral plaque formation at 250 uM; format: functional, organism-based; method in brief: as §1
Human betaherpesvirus 5 [4] = assay: Antiviral activity against Human cytomegalovirus AD169 infected in human HEL cells assessed as inhibition of viral plaque formation at 250 uM; format: functional, organism-based
Human betaherpesvirus 5 [5] = assay: Antiviral activity against Human cytomegalovirus Davis infected in human HEL cells assessed as inhibition of viral plaque formation at 250 uM; format: functional, organism-based
Human alphaherpesvirus 3 [6] = assay: Antiviral activity against thymidine kinase-positive Varicella Zoster virus Oka infected in human HEL cells assessed as inhibition of viral plaque formation at 250 uM; format: functional, cell-based; conditions: strain Oka vaccine
Human alphaherpesvirus 3 [7] = assay: Antiviral activity against thymidine kinase-deficient Varicella Zoster virus 07/1 infected in human HEL cells assessed as inhibition of viral plaque formation at 250 uM; format: functional, organism-based
Human respirovirus 3 = assay: Antiviral activity against Parainfluenza-3 virus infected in african green monkey Vero cells assessed as inhibition of viral plaque formation at 250 uM; format: functional, organism-based; method in brief: as §1
[8] = tested on: Mammalian orthoreovirus 1; assay: Antiviral activity against Reovirus-1 infected in african green monkey Vero cells assessed as inhibition of viral plaque formation at 250 uM; format: functional, organism-based; method in brief: as §1
Sindbis virus = assay: Antiviral activity against Sindbis virus infected in african green monkey Vero cells assessed as inhibition of viral plaque formation at 250 uM; format: functional, organism-based; method in brief: as §1
Coxsackievirus B4 [9] = assay: Antiviral activity against Coxsackievirus B4 infected in african green monkey Vero cells assessed as inhibition of viral plaque formation at 250 uM; format: functional, organism-based; method in brief: as §1
Punta Toro virus = assay: Antiviral activity against Punta Toro virus infected in african green monkey Vero cells assessed as inhibition of viral plaque formation at 250 uM; format: functional, organism-based
[10] = tested on: Vesicular stomatitis virus; assay: Antiviral activity against Vesicular stomatitis virus infected in human Hela cells assessed as inhibition of viral plaque formation at 250 uM; format: functional, organism-based
Coxsackievirus B4 [11] = assay: Antiviral activity against Coxsackievirus B4 infected in human HeLa cells assessed as inhibition of viral plaque formation at 250 uM; format: functional, organism-based; method in brief: as §1
[12] = tested on: Respiratory syncytial virus; assay: Antiviral activity against Respiratory syncytial virus infected in human HeLa cells assessed as inhibition of viral plaque formation at 250 uM; format: functional, organism-based; method in brief: as §1
Felid alphaherpesvirus 1 = assay: Antiviral activity against Felid herpesvirus 1 infected in CrFK cells assessed as inhibition of viral plaque formation at 250 uM; format: functional, organism-based; method in brief: as §1
Feline coronavirus = assay: Antiviral activity against Feline coronavirus infected in CrFK cells assessed as inhibition of viral plaque formation at 250 uM; format: functional, organism-based; method in brief: as §1
[13] = tested on: Human immunodeficiency virus 2; assay: Antiviral activity against Human immunodeficiency virus 2 infected in human CEM cells assessed as inhibition of virus-induced giant cell formation after 4 days by microscopic analysis; format: functional, organism-based; conditions: CCRF-CEM
Method in brief: (§2)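 CEM cells at about 3 × 10⁵ cells/cm³ were infected with 100 CCID50/mL of HIV-1(IIIB) or HIV-2(ROD), then seeded into wells holding test compound dilutions. After 4 days at 37 °C, virus-induced giant cell formation was scored microscopically.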

[14] = tested on: Human immunodeficiency virus 1; assay: Antiviral activity against Human immunodeficiency virus 1 infected in human CEM cells assessed as inhibition of virus-induced giant cell formation after 4 days by microscopic analysis; format: functional, organism-based; conditions: CCRF-CEM; method in brief: as §2
HEL [15] = assay: Cytotoxicity against human HEL cells assessed as change in cell morphology up to 100 uM; format: cell-based
Method in brief: (§3)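 Uninfected host-cell cultures were examined under the microscope. MCC was taken as the lowest compound concentration producing a detectable alteration of normal cell morphology, assessed at concentrations up to 100 μM.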

HeLa [16] = assay: Cytotoxicity against human HeLa cells assessed as change in cell morphology up to 100 uM; format: cell-based; method in brief: as §3
Vero = assay: Cytotoxicity against african green monkey Vero cells assessed as change in cell morphology up to 100 uM; format: cell-based; conditions: chlorocebus sabaeus; method in brief: as §3
MDCK = assay: Cytotoxicity against MDCK cells assessed as change in cell morphology up to 100 uM; format: cell-based, Canis lupus familiaris; conditions: dog; method in brief: as §3
[17] = Cytotoxicity against CRFK cells assessed as change in cell morphology up to 100 uM; format: cell-based, Felis catus; conditions: cat; method in brief: as §3
HEL [18] = assay: Cytotoxicity against human HEL cells 3 days by coulter counting; format: functional; conditions: 72 h
Method in brief: (§4)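 Cells were suspended at 300,000–500,000 cells/mL and added 1:1 to compound dilutions. Incubation was at 37 °C, 2 days for L1210 and 3 days for CEM, HeLa and HEL. Cells were counted with a Coulter counter. CC50 is the concentration inhibiting cell proliferation by 50%.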

HeLa [19] = assay: Cytotoxicity against human HeLa cells 3 days by coulter counting; format: functional; conditions: 72 h; method in brief: as §4
CCRF-CEM = assay: Cytotoxicity against human CEM cells 3 days by coulter counting; format: functional; conditions: 72 h; method in brief: as §4
L1210 = assay: Cytotoxicity against mouse L1210 cells 2 days by coulter counting; format: functional; conditions: L1210, 48 h; method in brief: as §4

SMILES	Activity (Human alphaherpesvirus 1 [1])	Activity (Human alphaherpesvirus 2)	Activity (Human alphaherpesvirus 1 [2])	Activity (Vaccinia virus)	Activity [3]	Activity (Human betaherpesvirus 5 [4])	Activity (Human betaherpesvirus 5 [5])	Activity (Human alphaherpesvirus 3 [6])	Activity (Human alphaherpesvirus 3 [7])	Activity (Human respirovirus 3)	Activity [8]	Activity (Sindbis virus)	Activity (Coxsackievirus B4 [9])	Activity (Punta Toro virus)	Activity [10]	Activity (Coxsackievirus B4 [11])	Activity [12]	Activity (Felid alphaherpesvirus 1)	Activity (Feline coronavirus)	Activity [13]	also measured
CCOP(=O)(OCC)[C@@H]1C[C@H](n2cc(-c3ccccc3)nn2)ON1C (relative stereo)	inactive	inactive	inactive	inactive	inactive	inactive	inactive	inactive	inactive	inactive	inactive	inactive	inactive	inactive	inactive	inactive	inactive	inactive	inactive	inactive	Activity [14]: inactive; Activity (HEL [15]): Non-toxic; Activity (HeLa [16]): Non-toxic; Activity (Vero): Non-toxic; Activity (MDCK): Non-toxic; Activity [17]: Non-toxic; CC50 (HEL [18]): 54 µM; CC50 (HeLa [19]): > 250 µM; CC50 (CCRF-CEM): > 250 µM; CC50 (L1210): 172 µM
CCOP(=O)(OCC)[C@@H]1C[C@H](n2cc(-c3ccccc3F)nn2)ON1C (relative stereo)	inactive	inactive	inactive	inactive	inactive	inactive	inactive	inactive	inactive	inactive	inactive	inactive	inactive	inactive	inactive	inactive	inactive	inactive	inactive	inactive	Activity [14]: inactive; Activity (HEL [15]): Non-toxic; Activity (HeLa [16]): Non-toxic; Activity (Vero): Non-toxic; Activity (MDCK): Non-toxic; Activity [17]: Non-toxic; CC50 (HEL [18]): 41 µM; CC50 (HeLa [19]): 247 µM; CC50 (CCRF-CEM): > 250 µM; CC50 (L1210): 122 µM
CCOP(=O)(OCC)[C@@H]1C[C@H](n2cc(-c3cccc(F)c3)nn2)ON1C (relative stereo)	inactive	inactive	inactive	inactive	inactive	inactive	inactive	inactive	inactive	inactive	inactive	inactive	inactive	inactive	inactive	inactive	inactive	inactive	inactive	inactive	Activity [14]: inactive; Activity (HEL [15]): Non-toxic; Activity (HeLa [16]): Non-toxic; Activity (Vero): Non-toxic; Activity (MDCK): Non-toxic; Activity [17]: Non-toxic; CC50 (HEL [18]): 43 µM; CC50 (HeLa [19]): 212 µM; CC50 (CCRF-CEM): > 250 µM; CC50 (L1210): 104 µM
CCOP(=O)(OCC)[C@@H]1C[C@H](n2cc(-c3ccc(F)cc3F)nn2)ON1C (relative stereo)	inactive	inactive	inactive	inactive	inactive	inactive	inactive	inactive	inactive	inactive	inactive	inactive	inactive	inactive	inactive	inactive	inactive	inactive	inactive	inactive	Activity [14]: inactive; Activity (HEL [15]): Non-toxic; Activity (HeLa [16]): Non-toxic; Activity (Vero): Non-toxic; Activity (MDCK): Non-toxic; Activity [17]: Non-toxic; CC50 (HEL [18]): 42 µM; CC50 (HeLa [19]): 135 µM; CC50 (CCRF-CEM): ≥ 250 µM; CC50 (L1210): 124 µM
CCOP(=O)(OCC)[C@@H]1C[C@H](n2cc(-c3ccccn3)nn2)ON1C (relative stereo)	inactive	inactive	inactive	inactive	inactive	inactive	inactive	inactive	inactive	inactive	inactive	inactive	inactive	inactive	inactive	inactive	inactive	inactive	inactive	inactive	Activity [14]: inactive; Activity (HEL [15]): Non-toxic; Activity (HeLa [16]): Non-toxic; Activity (Vero): Non-toxic; Activity (MDCK): Non-toxic; Activity [17]: Non-toxic; CC50 (HEL [18]): 78 µM; CC50 (HeLa [19]): > 250 µM; CC50 (CCRF-CEM): > 250 µM; CC50 (L1210): 206 µM
